In the library only some 3.5% were active in any assay of this set; here they are far more common.
RGS4 block – inhibitors of human RGS4; HEK293 M3R/RGS4 inducible, Fluo-4 calcium flux; hits give high values; triggered by carbachol at its EC20; B-score at 10 µM; 310,000 compounds, 0.45% hits; AID 463165;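 active = B-score, a plate-corrected calcium signal, over three deviations above library mean, with baseline fluorescence within five deviations of library mean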;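 also: RGS4 expression induced by doxycycline in cells with stable M3 receptor; B-score is computed from the integrated fluorescence ratio over baseline after carbachol; higher B-score means a larger calcium signal and so more RGS4 inhibition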
Target sequence (P49798 whole entry, looked up): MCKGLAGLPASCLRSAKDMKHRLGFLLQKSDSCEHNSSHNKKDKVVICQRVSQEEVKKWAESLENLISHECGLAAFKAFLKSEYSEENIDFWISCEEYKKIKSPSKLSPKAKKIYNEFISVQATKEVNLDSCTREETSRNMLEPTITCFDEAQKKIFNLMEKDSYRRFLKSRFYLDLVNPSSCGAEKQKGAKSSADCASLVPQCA
MrgX1 agonist – activates human MrgX1 receptor signaling; AID 588627; Q96LB2; 310,000 compounds, 0.44% hits; MrgX1-HEK293 cells, Fluo-4 calcium fluorescence, agonist mode; hits give high values; B-score at 10 µM;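 active = calcium response B-score plate-corrected fluorescence ratio at least 3 library SD, with starting fluorescence B-score inside 5 SD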
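Material – MrgX1-expressing HEK293 cells · Input – 15,000 cells seeded per well · Dosing – compound as first of three additions · Times – overnight seeding, then 1 h dark dye loading · Measured by – kinetic Fluo-4 NW fluorescence of intracellular calcium · Read-out – B-scored fluorescence response ratio · Benchmarks – positive and negative control wells on each plate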
RGS4 pot – potentiators or activators of RGS4; HEK293 M3R/inducible RGS4, carbachol calcium flux Fluo4; hits give low values; B-score at 10 µM; 310,000 compounds, 0.92% hits;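 active = B-score of the integrated calcium signal more than 4 SD below the library mean, with starting fluorescence not abnormally high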;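 also: negative B-score means reduced calcium response which marks RGS4 activation or potentiation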
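Reagent: ECmax carbachol challenge; Test system: M3R-expressing HEK293 line, RGS4 induced by doxycycline; Schedule: overnight RGS4 induction, 30 min dye load 37 °C, 20 min compound RT; Detection: calcium dye Fluo4 fluorescence; Read-out: Agonist-evoked peak-minus-minimum fluorescence over baseline, integrated ratio, B score.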
MrgX1 antag – human MrgX1 receptor antagonism, primary screen | Q96LB2 | MRGX1-HEK293 calcium flux, Fluo-4, BAM8-22 antagonism; hits give low values | B-score at 10 µM | 310,000 compounds, 1.3% hits | AID 588676;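 active = calcium-response B-score plate-corrected more than 3 library SD below zero, starting fluorescence within 5 deviations, no agonist response on first addition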;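 also: peak minus trough fluorescence over baseline after final BAM8-22 challenge near maximal dose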
MrgX1 PAM – allosterically activates human MrgX1 receptor signaling. MrgX1-HEK293, Fluo-4 calcium flux, FDSS; hits give high values. B-score at 10 µM. 310,000 compounds, 0.63% hits. Q96LB2. AID 588675;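 active = plate-corrected calcium response at least 3 library SD above typical, normal starting fluorescence, not activating the receptor alone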;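 also: compound read alongside a low EC10 to EC30 dose of BAM8-22 agonist; peak minus trough fluorescence over baseline measured at the second addition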
Active calls of the source: *; i = inactive; . = no result given.

SMILES	RGS4 block	MrgX1 agonist	RGS4 pot	MrgX1 antag	MrgX1 PAM
C/C=C(\C)CN1CCC(Oc2cccc(C(=O)NCc3ccccn3)c2)CC1	i	i	i	i	i
CCN(CC)c1ccc(/C=C2/C(=O)ON=C2C)cc1	i	56.7*	i	i	i
NNc1ncnc2c1cnn2-c1ccccc1	i	i	i	i	i
COc1ccc(CCNC(=O)CN(c2cc([N+](=O)[O-])ccc2OC)S(C)(=O)=O)cc1	i	i	i	-5.06*	i
CN(C)C(=S)Nc1ccc2c(c1)OCCO2	i	i	i	i	i
c1ccc(NC2=NCCN2CCCC2CCCCC2)cc1	.	i	.	i	i
CS(=O)(=O)N(Cc1ccco1)CC(O)Cn1cc(C=O)c2ccccc21 (stereo not drawn)	i	i	i	-5.72*	i
CCc1ccc(-c2cc(C(=O)N3N=C(C(F)F)CC3(O)C(F)F)c3ccccc3n2)cc1 (stereo not drawn)	i	i	-7.18*	i	i
O=C(Nc1ccsc1C(=O)O)c1ccccc1Cl	i	i	i	i	i
CCn1c(CCC(=O)O)nc2cc(S(=O)(=O)N(C)C)ccc21	i	i	i	i	i
COc1ccc(CCNC(=O)/C(C#N)=C2\N=C(NC(=O)c3ccco3)c3ccccc32)cc1	i	i	i	-4.66*	i
COc1cc(/C=C2\SC(=O)N(CC(=O)Nc3ccccc3F)C2=O)cc(Cl)c1O	i	i	i	-6.22*	i
CCCCCCCCCCCCCCCC[n+]1cccc(C(=O)N(CC)CC)c1	i	i	-9.91*	i	i
O=C(CCn1cnnn1)N1CCCC(Nc2ccc(F)c(F)c2)C1 (stereo not drawn)	i	i	i	i	i
CC1(OC(=O)c2ccco2)C(=O)C=C2C=C(C3CC3)OC=C2C1=O (stereo not drawn)	i	i	i	-4.99*	i
C[C@H](O)[C@H](O)[C@H]1CNc2nc(N)[nH]c(=O)c2N1	i	i	i	-5.43*	i
CCc1ccc(S(=O)(=O)/N=C2/C=C(Sc3ncn[nH]3)C(=O)c3ccccc32)cc1	.	i	.	i	6.97*
COc1ccccc1CN1CC(C(=O)NCc2cc(F)ccc2C)CCC1=O (stereo not drawn)	i	.	i	.	.
O=C(Nc1ccc([N+](=O)[O-])cc1)Nc1ccc(Cl)cc1F	i	i	i	-4.88*	i
Cc1ccc(S(=O)(=O)N2CCN(C(=O)CC(C)n3cncn3)CC2)cc1C (stereo not drawn)	i	i	i	i	i
Cc1cc(C)nc(N2CCC(C(=O)N3CCN(c4cc(Cl)ccc4C)CC3)CC2)n1	i	i	-7.3*	i	i
Cc1ccccc1OCCC(=O)OCC(=O)Nc1ccc2[nH]c(=O)[nH]c2c1	i	i	i	i	i
Cc1cc(C)c(S(C)(=O)=O)c(NN)n1	i	i	i	i	i
CC(=O)Nc1ccc(NC(=O)CCC(=O)OCC(=O)c2ccc(C)c([N+](=O)[O-])c2)cc1	i	i	i	-5.64*	i
CC(Oc1ccc2c(c1)oc(=O)c1ccccc12)C(=O)NCCN1CCOCC1 (stereo not drawn)	i	i	i	i	i
SMILES	RGS4 block	MrgX1 agonist	RGS4 pot	MrgX1 antag	MrgX1 PAM
COc1cc2c(cc1NC(=O)C(C)Sc1ccc(C)cc1)oc1ccccc12 (stereo not drawn)	i	i	-7*	i	i
Cc1sc2nc(SCC(=O)NCc3ccco3)n(C)c(=O)c2c1C	i	i	i	i	i
COc1ccc(/C=N/N2CCN(Cc3ccc(C)cc3)CC2)cc1Br	i	i	i	i	i
Nc1nonc1C(=O)NCCNC(=O)c1ccc(Cl)c(Cl)c1	i	i	i	i	i
COc1ccccc1/C=C/C(=O)N1CCOCC1	i	i	-7.78*	i	i
COc1cc(C(=O)NC(CCSC)C(=O)OCC(=O)C(C)(C)C)cc(OC)c1OC (stereo not drawn)	i	i	i	i	i
Cc1cccc(OCc2n(CC(=O)OC3CC(C)CCC3C(C)C)c3ccccc3[n+]2C)c1 (stereo not drawn)	i	i	-12.3*	-9.64*	i
